Experiments:
[1] = Toxicity in mouse po dosed through diet for 14 days; format: organism-based; conditions: in vivo
In short: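 Mice infected with a Puerto Rican strain of *Schistosoma mansoni*; drug mixed into a powdered diet and fed orally for 14 days; doses expressed as mg/kg per day.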

Schistosoma mansoni [2] = assay: Antischistosomal activity against Schistosoma mansoni Puerto Rican infected mouse assessed as reduction in live schistosomes at 78 mg/kg/day, through diet for 14 days; format: functional; conditions: 336 h
In short: (§1)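 Mice carrying a Puerto Rican strain of S. mansoni received drug mixed into a powdered diet for 14 days, with dose expressed as mg/kg per day. The read-out was the reduction in live schistosomes in the infected mice.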

Schistosoma mansoni [3] = assay: Antischistosomal activity against Schistosoma mansoni Puerto Rican infected mouse assessed as infected mouse at 78 mg/kg/day, through diet for 14 days; format: functional; in short: as §1
Schistosoma mansoni [4] = assay: Antischistosomal activity against Schistosoma mansoni Puerto Rican infected mouse assessed as reduction in live schistosomes at 305 mg/kg/day, through diet for 14 days; format: functional; conditions: 336 h; in short: as §1
Schistosoma mansoni [5] = assay: Antischistosomal activity against Schistosoma mansoni Puerto Rican infected mouse assessed as infected mouse at 305 mg/kg/day, through diet for 14 days; format: functional; in short: as §1
Schistosoma mansoni [6] = assay: Antischistosomal activity against Schistosoma mansoni Puerto Rican infected mouse assessed as infected mouse at 396 mg/kg/day, through diet for 14 days; format: functional; in short: as §1
Schistosoma mansoni [7] = assay: Antischistosomal activity against Schistosoma mansoni Puerto Rican infected mouse assessed as reduction in live schistosomes at 396 mg/kg/day, through diet for 14 days; format: functional; conditions: 336 h; in short: as §1
Schistosoma mansoni [8] = assay: Antischistosomal activity against Schistosoma mansoni Puerto Rican infected mouse assessed as infected mouse at 329 mg/kg/day, through diet for 14 days; format: functional; in short: as §1
Schistosoma mansoni [9] = assay: Antischistosomal activity against Schistosoma mansoni Puerto Rican infected mouse assessed as reduction in live schistosomes at 329 mg/kg/day, through diet for 14 days; format: functional; conditions: 336 h; in short: as §1
Schistosoma mansoni [10] = assay: Antischistosomal activity against Schistosoma mansoni Puerto Rican infected mouse assessed as reduction in live schistosomes at 288 mg/kg/day, through diet for 14 days; format: functional; conditions: 336 h; in short: as §1
Schistosoma mansoni [11] = assay: Antischistosomal activity against Schistosoma mansoni Puerto Rican infected mouse assessed as infected mouse at 288 mg/kg/day, through diet for 14 days; format: functional; in short: as §1
Schistosoma mansoni [12] = assay: Antischistosomal activity against Schistosoma mansoni Puerto Rican infected mouse assessed as reduction in live schistosomes at 146 mg/kg/day, through diet for 14 days; format: functional; conditions: 336 h; in short: as §1
Schistosoma mansoni [13] = assay: Antischistosomal activity against Schistosoma mansoni Puerto Rican infected mouse assessed as infected mouse at 146 mg/kg/day, through diet for 14 days; format: functional; in short: as §1
Schistosoma mansoni [14] = assay: Antischistosomal activity against Schistosoma mansoni Puerto Rican infected mouse assessed as infected mouse at 376 mg/kg/day, through diet for 14 days; format: functional; in short: as §1
Schistosoma mansoni [15] = assay: Antischistosomal activity against Schistosoma mansoni Puerto Rican infected mouse assessed as reduction in live schistosomes at 376 mg/kg/day, through diet for 14 days; format: functional; conditions: 336 h; in short: as §1
Schistosoma mansoni [16] = assay: Antischistosomal activity against Schistosoma mansoni Puerto Rican infected mouse assessed as infected mouse at 314 mg/kg/day, through diet for 14 days; format: functional; in short: as §1
Schistosoma mansoni [17] = assay: Antischistosomal activity against Schistosoma mansoni Puerto Rican infected mouse assessed as reduction in live schistosomes at 314 mg/kg/day, through diet for 14 days; format: functional; conditions: 336 h; in short: as §1
Schistosoma mansoni [18] = assay: Antischistosomal activity against Schistosoma mansoni Puerto Rican infected mouse assessed as reduction in live schistosomes at 349 mg/kg/day, through diet for 14 days; format: functional; conditions: 336 h; in short: as §1
Schistosoma mansoni [19] = assay: Antischistosomal activity against Schistosoma mansoni Puerto Rican infected mouse assessed as infected mouse at 349 mg/kg/day, through diet for 14 days; format: functional; in short: as §1
Schistosoma mansoni [20] = assay: Antischistosomal activity against Schistosoma mansoni Puerto Rican infected mouse assessed as reduction in live schistosomes at 400 mg/kg/day, through gavage for 10 days; format: functional; conditions: po, 240 h
Schistosoma mansoni [21] = assay: Antischistosomal activity against Schistosoma mansoni Puerto Rican infected mouse assessed as infected mouse at 400 mg/kg/day, through gavage for 10 days; format: functional
Schistosoma mansoni [22] = assay: Antischistosomal activity against Schistosoma mansoni Puerto Rican infected mouse assessed as infected mouse at 140 mg/kg/day, through diet for 14 days; format: functional; in short: as §1
Schistosoma mansoni [23] = assay: Antischistosomal activity against Schistosoma mansoni Puerto Rican infected mouse assessed as reduction in live schistosomes at 140 mg/kg/day, through diet for 14 days; format: functional; conditions: 336 h; in short: as §1

Q: Which results are given for `CN(C)CCCN1C(=O)NC(c2cc(Cl)c(Cl)cc2Cl)C1=O` (stereo unspecified)?
A: MTD at 336 h [1]: 78 mg/kg; inhibition in vivo at 78 mg/kg/day (Schistosoma mansoni [2]): 0%; Activity (Schistosoma mansoni [3]): 100%

Q: Which results are given for `O=C1NC(=O)C(c2c(Cl)ccc(Cl)c2Cl)N1` (stereo unspecified)?
A: inhibition in vivo at 305 mg/kg/day (Schistosoma mansoni [4]): 0%; Activity (Schistosoma mansoni [5]): 100%

Q: With `CN1C(=O)NC(=O)C1c1cc(Cl)c(Cl)cc1Cl` (stereo unspecified) as the compound, how does the Activity (Schistosoma mansoni [6]) read?
A: Its Activity is 83%.

Q: And the inhibition in vivo at 396 mg/kg/day (Schistosoma mansoni [7])?
A: The inhibition in vivo at 396 mg/kg/day was 71%.

Q: Which results are given for `O=C1NC(=O)C(c2ccc(Cl)c(Cl)c2)N1` (stereo unspecified)?
A: Activity (Schistosoma mansoni [8]): 100%; inhibition in vivo at 329 mg/kg/day (Schistosoma mansoni [9]): 0%

Q: With `C[N+](C)(C)CCCN1C(=O)NC(c2cc(Cl)c(Cl)cc2Cl)C1=O.[I-]` (stereo unspecified) as the compound, how does the inhibition in vivo at 288 mg/kg/day (Schistosoma mansoni [10]) read?
A: Its inhibition in vivo at 288 mg/kg/day is 13%.

Q: What about the Activity (Schistosoma mansoni [11]) of the same compound?
A: The Activity was 100%.

Q: With `O=C1NC(c2cc(Cl)c(Cl)cc2Cl)C(=O)N1CO` (stereo unspecified) as the compound, how does the inhibition in vivo at 146 mg/kg/day (Schistosoma mansoni [12]) read?
A: Its inhibition in vivo at 146 mg/kg/day is 0%.

Q: And the Activity (Schistosoma mansoni [13])?
A: Its Activity is 100%.

Q: With `CC1(c2ccc(Cl)c(Cl)c2)NC(=O)NC1=O` (stereo unspecified) as the compound, how does the Activity (Schistosoma mansoni [14]) read?
A: The Activity was 100%.

Q: What about the inhibition in vivo at 376 mg/kg/day (Schistosoma mansoni [15]) of the same compound?
A: Its inhibition in vivo at 376 mg/kg/day is 38%.

Q: Which results are given for `CC1(c2ccc([N+](=O)[O-])cc2)NC(=O)NC1=O` (stereo unspecified)?
A: Activity (Schistosoma mansoni [16]): 100%; inhibition in vivo at 314 mg/kg/day (Schistosoma mansoni [17]): 0%

Q: With `Cc1cc(Cl)c(Cl)cc1C1(C)NC(=O)NC1=O` (stereo unspecified) as the compound, how does the inhibition in vivo at 349 mg/kg/day (Schistosoma mansoni [18]) read?
A: The inhibition in vivo at 349 mg/kg/day was 48%.

Q: And the Activity (Schistosoma mansoni [19])?
A: The Activity was 100%.

Q: With `O=C1NC(=O)C(c2cc(Cl)c(Cl)cc2Cl)N1` (stereo unspecified) as the compound, how does the Activity (Schistosoma mansoni [8]) read?
A: The Activity was 67%.

Q: What about the inhibition in vivo at 400 mg/kg/day (Schistosoma mansoni [20]) of the same compound?
A: The inhibition in vivo at 400 mg/kg/day was 0%.

Q: And the inhibition in vivo at 329 mg/kg/day (Schistosoma mansoni [9])?
A: Its inhibition in vivo at 329 mg/kg/day is 80%.

Q: What about the Activity (Schistosoma mansoni [21]) of the same compound?
A: Its Activity is 100%.

Q: With `CCN(CC)CCNc1ccc(C)c2sc3ccccc3c(=O)c12.Cl` [LUCANTHONE HYDROCHLORIDE] as the compound, how does the MTD at 336 h [1] read?
A: The MTD at 336 h was 140 mg/kg.

Q: What about the Activity (Schistosoma mansoni [22]) of the same compound?
A: The Activity was 90%.

Q: What about the inhibition in vivo at 140 mg/kg/day (Schistosoma mansoni [23]) of the same compound?
A: The inhibition in vivo at 140 mg/kg/day was 71%.

— ChEMBL document CHEMBL3244429, “Antischistosomal effects of 5-(2,4,5-trichlorophenyl)hydantoin and related compounds” (J Med Chem, 1977)
